Read-outs that look alike come from different tables or passages of the source.
How the values were obtained:
[1] = tested on: A549 (human lung adenocarcinoma) cells; experiment: MTT cytotoxicity assay, A549; format: cell-based; details: for IC50: read-out: IC50 A549; for SI A549 (Selectivity Index): SI = IC50 for normal cell line (HaCaT)/IC50 cancer cell line
Outline: (§1)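 Cells were seeded in 96-well plates at 1 × 10^4 per well in DMEM with 2% FBS and exposed 72 h to a range of test-compound concentrations. MTT (0.5 mg/mL) was added for 4 h, and formazan was dissolved in 0.04 M HCl/isopropanol. A570 was read relative to untreated control. […] SI = IC50 in HaCaT keratinocytes / IC50 in the cancer line. Mean SD.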

[2] = tested on: HTB-140 (human melanoma) cells; experiment: MTT cytotoxicity assay, HTB-140; format: cell-based; details: for IC50: 72 h, read-out: IC50 HTB-140; for SI HTB-140 (Selectivity Index): SI = IC50 for normal cell line (HaCaT)/IC50 cancer cell line
Outline: as §1

[3] = tested on: HeLa (human cervical cancer) cells; experiment: MTT cytotoxicity assay, HeLa; format: cell-based; details: for IC50: 72 h, read-out: IC50 HeLa; for SI HeLa (Selectivity Index): SI = IC50 for normal cell line (HaCaT)/IC50 cancer cell line
Outline: as §1

[4] = tested on: SW620 (human colorectal cancer) cells; experiment: MTT cytotoxicity assay, SW620; format: cell-based; details: for SI SW620 (Selectivity Index): SI = IC50 for normal cell line (HaCaT)/IC50 cancer cell line
Outline: as §1

[5] = tested on: HaCaT (immortalized human keratinocytes); experiment: MTT cytotoxicity assay, HaCaT normal cells; format: cell-based; details: 72 h, read-out: IC50 HaCaT (normal cells)
[6] = tested on: A549 cells; experiment: Apoptosis, Annexin V-FITC/7-AAD flow cytometry, A549; format: cell-based, human; details: for cells in late apoptosis or necrosis: A549, IC50 concentration, 72 h
Outline: (§2)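 Human HTB-140, A549, HeLa, SW620 or HaCaT cells were grown in DMEM with 2% FBS at 1 × 10^4 cells per well and preincubated 72 h with test compound. Camptothecin, 4 µM for 4 h, served as the positive control. Cells were dual-stained with Annexin V-FITC and 7-AAD, and 10,000 cells were analysed by flow cytometry. Annexin+/7-AAD− cells counted as early apoptotic; Annexin+/7-AAD+ as late apoptotic or necrotic.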

[7] = tested on: HaCaT cells; experiment: LDH release assay, HaCaT; format: cell-based, human; details: 25 µM, 72 h
[8] = tested on: HTB-140 cells; experiment: LDH release assay, HTB-140; format: cell-based, human; details: 25 µM, 72 h
[9] = tested on: HTB-140 cells; experiment: Apoptosis, Annexin V-FITC/7-AAD flow cytometry, HTB-140; format: cell-based, human
Outline: as §2

[10] = tested on: interleukin-6 (IL-6) release, A549 cells; experiment: IL-6 level by ELISA, A549; format: cell-based, human; details: A549, IC50 dose, 72 h
Outline: (§3)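 Cells were seeded at 1 × 10^4 per well in DMEM with 2% FBS and exposed to test compound for 72 h. IL-6 in the culture supernatant was measured with a commercial ELISA kit and compared with untreated control. Data are mean ± SD from three independent experiments, each run in triplicate, compared by Student's t-test.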

[11] = tested on: interleukin-6 (IL-6) release, HeLa cells; experiment: IL-6 level by ELISA, HeLa; format: cell-based, human; details: IC50 dose, 72 h
Outline: as §3

[12] = tested on: interleukin-6 (IL-6) release, HTB-140 cells; experiment: IL-6 level by ELISA, HTB-140; format: cell-based, human; details: HTB-140, IC50 dose, 72 h
Outline: as §3

[13] = tested on: interleukin-6 (IL-6) release, SW620 cells; experiment: IL-6 level by ELISA, SW620; format: cell-based, human; details: SW620, IC50 dose, 72 h
Outline: as §3

[14] = tested on: SW620 cells; experiment: Apoptosis, Annexin V-FITC/7-AAD flow cytometry, SW620; format: cell-based, human; details: SW620, 4 µM, 4 h
Outline: as §2

[15] = tested on: HeLa cells; experiment: Apoptosis, Annexin V-FITC/7-AAD flow cytometry, HeLa; format: cell-based, human; details: 4 µM, 4 h
Outline: as §2

[16] = tested on: HaCaT cells; experiment: Apoptosis, Annexin V-FITC/7-AAD flow cytometry, HaCaT; format: cell-based, human; details: 4 µM, 4 h
Outline: as §2

[17] = Homo sapiens, SW-620, 72 h, read-out: IC50 SW620, MTT, 72 h, mean SD
[18] = HTB-140, IC50 concentration, 72 h
[19] = read-out: IC50 SW620, MTT, 72 h, mean SD

Row | SMILES | IC50 ([1]; Homo sapiens, A549, 72 h) [µM] | SI A549 (Selectivity Index) [1] | IC50 ([2]; Homo sapiens) [µM] | SI HTB-140 (Selectivity Index) [2] | IC50 ([3]; Homo sapiens, HeLa) [µM] | SI HeLa (Selectivity Index) [3] | IC50 [4, 17] [µM] | SI SW620 (Selectivity Index) [4] | IC50 ([5]; Homo sapiens, HaCaT) [µM] | further results
1 | CCc1cc(=O)c2c(O)c3ccoc3c(O)c2o1 [Compound 1, 7-ethyl-4,9-dihydroxy-5 H-furo[3,2-g][1]benzopyran-5-one] | 39.8 ± 7.9 | 1.25 | 30.4 ± 8.7 | 1.64 | 41.5 ± 4.6 | 1.20 | 21.1 ± 4.4 | 2.36 | 49.8 ± 7.9 | 
2 | CCc1cc(=O)c2c(O)c3ccoc3c(OC)c2o1 [Compound 2, 7-ethyl-4-hydroxy-9-methoxy-5H-furo[3,2-g][1]benzopyran-5-one] | 36.5 ± 6.5 | 1.27 | 29.4 ± 3.4 | 1.58 | 29.2 ± 3.9 | 1.59 | 17.4 ± 3.5 | 2.67 | 46.5 ± 8.5 | cells in late apoptosis or necrosis [6]: 63.2%; LDH release [7]: 13.5%; LDH release [8]: 30.4%; cells in early apoptosis [9, 18]: 19.5%; cells in late apoptosis or necrosis [9, 18]: 20.8%; IL-6 release effect vs control [10]: 38%
3 | CCc1cc(=O)c2c(OCC(O)CN(CC)CC)c3ccoc3c(OC)c2o1 (stereo not shown) [Compound 3, 7-ethyl-9-methoxy-4-[3-(diethylamino)-2-hydroxypropoxy]-5H-furo[3,2-g][1] benzopyran-5-one] | 33.6 ± 4.1 | 1.29 | 30.1 ± 4.7 | 1.44 | 34.2 ± 4.9 | 1.27 | 12.7 ± 5.1 | 3.41 | 43.3 ± 9.1 | inhibition of IL-6 release vs control [11]: 48%
4 | CCc1cc(=O)c2c(OCC(O)CNC(C)C)c3ccoc3c(OC)c2o1 (stereo not shown) [Compound 4, 7-ethyl-9-methoxy-4-{2-hydroxy-3-[(propan-2-yl)amino]propoxy}-5H-furo[3,2-g][1]benzopyran-5-one] | 32.3 ± 7.9 | 1.31 | 18.2 ± 3.6 | 2.32 | 27.4 ± 6.5 | 1.54 | 11.4 to 11.5 | 3.68 | 42.3 ± 7.9 | reduction of IL-6 release vs control [12]: strongest effect; cells in late apoptosis or necrosis [6]: 55.6%; IC50 [4, 19]: 11.5 ± 6.6 µM; reduction of IL-6 secretion vs control [13]: around 50%
5 | CCc1cc(=O)c2c(OCC(O)CN3CCC(C)CC3)c3ccoc3c(OC)c2o1 (stereo not shown) [Compound 5, 7-ethyl-9-methoxy-4-[2-hydroxy-3-(4-methylpiperidin-1-yl)propoxy]-5H-furo[3,2-g][1]benzopyran-5-one] | 43.8 ± 8.3 | 1.00 | 29.4 ± 4.9 | 1.49 | 32.6 ± 3.7 | 1.34 | 26.3 ± 3.3 | 1.67 | 43.8 ± 8.3 | 
6 | CCc1cc(=O)c2c(OCC(O)CN3CCCCC3)c3ccoc3c(OC)c2o1 (stereo not shown) [Compound 7, 7-ethyl-9-methoxy-4-[2-hydroxy-3-(piperidin-1-yl)propoxy]-5H-furo[3,2-g][1] benzopyran-5-one] | 35.2 ± 6.3 | 1.47 | 32.5 ± 4.1 | 1.60 | 32.3 ± 3.8 | 1.61 | 28.6 ± 5.5 | 1.81 | 51.9 ± 6.3 | 
7 | CCc1cc(=O)c2c(OCC(O)CNC(C)(C)C)c3ccoc3c(OC)c2o1 (stereo not shown) [Compound 8, 7-ethyl-9-methoxy-4-[3-(tert-butylamino)-2-hydroxypropoxy]-5H-furo[3,2-g][1] benzopyran-5-one] | 38.4 ± 7.3 | 1.20 | 31.3 ± 2.6 | 1.47 | 33.4 ± 4.6 | 1.38 | 26.3 ± 4.3 | 1.75 | 46.1 ± 7.3 | 
8 | CCc1cc(=O)c2c(OCC(O)CN3CCOCC3)c3ccoc3c(OC)c2o1 (stereo not shown) [Compound 9, 7-ethyl-9-methoxy-4-[2-hydroxy-3-(morpholin-4-yl)propoxy]-5H-furo[3,2-g][1] benzopyran-5-one] | 37.6 ± 7.3 | 1.43 | 23.4 ± 2.6 | 2.29 | 29.5 ± 4.6 | 1.82 | 21.9 ± 4.3 | 2.45 | 53.6 ± 7.3 | 
9 | N.N.[Cl][Pt][Cl] [Ref 1, cisplatin, reference compound] |  |  |  |  |  |  |  |  |  | IC50 ([1]; MTT, 72 h, mean SD): 2.7 ± 1.1 µM; IC50 ([2]; MTT, mean SD): 1.4 ± 0.69 µM; IC50 ([3]; MTT, mean SD): 1.8 ± 0.74 µM; IC50 [4, 19]: 1.9 ± 0.9 µM; IC50 ([5]; MTT, mean SD): 2.8 ± 1.1 µM
10 | COc1cccc2c1C(=O)c1c(O)c3c(c(O)c1C2=O)C[C@@](O)(C(=O)CO)C[C@@H]3O[C@H]1C[C@H](N)[C@H](O)[C@H](C)O1 [Ref 2, doxorubicin, reference compound] | 0.9 ± 0.19 |  | 0.5 ± 0.21 |  | 0.6 ± 0.14 |  | 0.7 ± 0.16 |  |  | 
11 | CC[C@@]1(O)C(=O)OCc2c1cc1n(c2=O)Cc2cc3ccccc3nc2-1 [camptothecin] |  |  |  |  |  |  |  |  |  | apoptosis induction (positive control) ([6]; A549, 4 µM, 4 h): induced apoptosis; apoptosis induction (positive control) [14]: induced apoptosis; apoptosis induction (positive control) [15]: induced apoptosis; apoptosis induction (positive control) [16]: induced apoptosis; apoptosis induction (positive control) ([9]; HTB-140, 4 µM, 4 h): induced apoptosis
